Measurements reported in ChEMBL document CHEMBL5352430, “Multi-parameter optimization: Development of a morpholin-3-one derivative with an improved kinetic profile for imaging monoacylglycerol lipase in the brain” (Eur J Med Chem, 2022).

Assays:
[1] = Drug uptake in rat brain cortex; type: ADME, tissue-based; conditions: in vitro
[2] = Drug uptake in rat brain hippocampus; type: ADME, tissue-based; conditions: in vitro
[3] = Drug uptake in rat brain striatum; type: ADME, tissue-based; conditions: in vitro
[4] = Drug uptake in rat brain thalamus; type: ADME, tissue-based; conditions: in vitro
[5] = Drug uptake in rat brain cerebellum; type: ADME, tissue-based; conditions: in vitro
[6] = Drug uptake in rat brainstem; type: ADME, tissue-based; conditions: in vitro
[7] = Drug uptake in rat brain in presence of PF-06795071; type: ADME, tissue-based; conditions: in vitro
[8] = Drug uptake in rat brain in presence of SAR127303; type: ADME, tissue-based; conditions: in vitro
[9] = Lipophilicity, logD of the compound at pH 7.4 by shake flask assay; type: physicochemical; conditions: buffer
[10] = Drug uptake in mouse brain assessed as maximum standardized uptake value measured after 60 mins; type: ADME, tissue-based; conditions: in vivo, 1 h
Method in brief: (§1)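 Mouse dynamic PET. Tracer at 6.33–14.42 nmol/kg given by tail-vein injection; 60 min scan started 1 min later. Data expressed as SUV, i.e. decay-corrected regional radioactivity normalized to injected dose and body weight. Blocking: MAGLi432 at 5 mg/kg in DMSO/Tween80/saline 1/1/8, injected 5 min before tracer.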

[11] = Drug uptake in wild type mouse after 20 mins; type: ADME; conditions: in vivo; method in brief: as §1
[12] = Drug uptake in MAGL knock out mouse; type: ADME; conditions: in vivo; method in brief: as §1
[13] = Drug uptake in Mdrla/b-Bcrp KO mouse; type: ADME; conditions: in vivo; method in brief: as §1
[14] = Drug uptake in Mdrla/b-Bcrp KO mouse pretreated with MAGLi432; type: ADME; conditions: in vivo; method in brief: as §1
[15] = Drug uptake in mouse brain assessed as standardized uptake value measured after 2 mins; type: ADME, tissue-based; conditions: in vivo; method in brief: as §1

Row | Drug uptake [1] | Drug uptake [2] | Drug uptake [3] | Drug uptake [4] | Drug uptake [5] | Drug uptake [6] | Drug uptake [7] | Drug uptake [8] | logD [9] | SUVmax [10] | Drug uptake [11] | Drug uptake [12] | Drug uptake [13] | Drug uptake [14] | SUV [15] | Structure (SMILES)
1 | Active | Active | Active | Active | Active | Not Active | Not Active | Not Active | 2.65 | 0.4 | Active | Not Active | Active | Not Active | 1.67 | O=C1CO[C@H]2CCN([11C](=O)N3CC(CCc4c(F)cccc4C(F)(F)F)C3)C[C@H]2N1
2 | – | – | – | – | – | – | – | – | – | – | – | – | – | – | 0.72 | O=C1CO[C@H]2CCN([11C](=O)N3CC(OCc4ccc(C(F)(F)F)cc4Cl)C3)C[C@H]2N1
